pIC50, pKi: −log10 of the molar value.
Experiments:
[1] = organism: Rattus norvegicus; assay: Inhibitory activity against L-6 rat myoblast cells; assay type: functional, cell-based
How it was run: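 Noninfected rat L-6 skeletal myoblasts seeded at 2000 cells/well in RPMI 1640 with 10% FBS and 2 mM L-glutamine; serial drug dilutions as in the T. cruzi assay, 37 °C, 5% CO2; MIC determined microscopically after 4 days.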

[2] = target: T1, Adenosine transporter 1 (Trypanosoma brucei, UniProt Q9Y0I0); assay: Ability to inhibit adenosine uptake by the P2 transporter in Trypanosoma brucei
T1 sequence (Q9Y0I0 whole entry): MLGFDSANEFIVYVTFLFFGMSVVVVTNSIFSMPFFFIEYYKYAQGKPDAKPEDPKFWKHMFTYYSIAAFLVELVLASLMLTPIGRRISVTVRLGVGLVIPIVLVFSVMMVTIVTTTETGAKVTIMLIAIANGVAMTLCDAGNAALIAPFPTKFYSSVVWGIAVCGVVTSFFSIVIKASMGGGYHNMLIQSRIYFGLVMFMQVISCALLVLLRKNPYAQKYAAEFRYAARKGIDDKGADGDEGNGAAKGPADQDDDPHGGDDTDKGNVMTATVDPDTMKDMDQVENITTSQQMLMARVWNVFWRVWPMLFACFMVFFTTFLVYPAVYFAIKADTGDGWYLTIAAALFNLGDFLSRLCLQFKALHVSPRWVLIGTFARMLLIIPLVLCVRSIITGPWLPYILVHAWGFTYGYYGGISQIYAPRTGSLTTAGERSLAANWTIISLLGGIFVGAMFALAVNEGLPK
How it was run: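 T. b. brucei 427 cells (100 µL at 2 × 10⁸/mL) added to buffer with radiolabeled adenosine, 1 mM inosine to block P1 uptake, and varying inhibitor concentrations; 10 s at room temperature, then spun through 1-bromododecane oil, pellet radioactivity counted by scintillation. Apparent Ki from competitive inhibition equation; duplicate experiments.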

[3] = Inhibitory activity against Trypanosoma cruzi; assay type: functional
How it was run: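 L-6 myoblasts (2000/well, RPMI 1640, 10% FBS, 2 mM L-glutamine) infected after 24 h with 5000 trypomastigotes of T. cruzi Tulahuen C2C4 carrying LacZ plus serial drug dilution; 4 days at 37 °C, 5% CO2. Intracellular amastigote growth read via CPRG/Nonidet colour at 540 nm after 2-4 h; IC50 from sigmoidal inhibition curve.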

[4] = test system: Trypanosoma brucei rhodesiense; assay: Inhibitory activity against T.b. rhodesiense; assay type: functional, organism-based
[5] = test system: Trypanosoma brucei brucei; assay: Inhibitory activity against Trypanosoma brucei; assay type: functional, organism-based

SMILES | pIC50 [1] | pKi [2] | pIC50 [4] | pIC50 [5] | pIC50 [3]
CC(CNCCCNc1nc(N)nc(N)n1)NCCCNc1nc(N)nc(N)n1 (centres undefined) | 3.44 | 3.79 | < 3.79 | < 4.00 | < 3.79
Nc1nc(N)nc(NCCCCCCCCCCCCNc2nc(N)nc(N)n2)n1 | 3.62 |  | 4.89 |  | 5.22
CNc1nc(N)nc(NCCCNCCCCCCCCCCCCNCCCNc2nc(N)nc(NC)n2)n1 |  | 6.87 | 5.01 | 5.70 | 3.94
Nc1nc(N)nc(NCCCNCCCCNCCCNc2nc(N)nc(N)n2)n1 | 3.45 | 4.14 | 3.80 | < 4.00 | < 3.80
CCCCCCCCCCCCCCCCCCNc1nc(NC)nc(NC)n1 | 4.32 |  | 4.85 |  | 4.92
CNc1nc(N)nc(NCCCNCCCCCCCCCNCCCNc2nc(N)nc(NC)n2)n1 | 3.55 | 6.12 | 4.80 | 4.28 | < 3.87
Nc1nc(N)nc(NCCCNC2CCCCC2NCCCNc2nc(N)nc(N)n2)n1 (centres undefined) | 3.47 | 4.26 | < 3.82 | < 4.00 | < 3.82
CN(C)c1nc(N)nc(NCCCNCCCCCCCCCCCCNCCCNc2nc(N)nc(N(C)C)n2)n1 | 4.29 | 6.62 | 5.46 | < 4.00 | 5.01
CN(C)c1nc(N)nc(NCCCNCCCCCCCCCNCCCNc2nc(N)nc(N(C)C)n2)n1 | 3.56 | 5.00 | 5.02 | 4.40 | < 3.91
CNc1nc(NC)nc(NCCCNCCCCCCCCCNCCCNc2nc(NC)nc(NC)n2)n1 | 3.54 | 4.85 | 4.77 | 5.40 | < 3.89
Nc1nc(N)nc(NCCCNCCCCCCCCCCCCNCCCNc2nc(N)nc(N)n2)n1 | 3.53 | 6.30 | 4.80 | < 4.00 | < 4.89
Nc1nc(N)nc(NCCCNCCCCCCCCCNCCCNc2nc(N)nc(N)n2)n1 |  | 4.72 | 3.89 | < 4.00 | < 3.85
CNc1nc(NC)nc(NCCCNCCCCCCCCCCCCNCCCNc2nc(NC)nc(NC)n2)n1 | 3.84 | 5.49 | 5.64 | 4.77 | 4.74
Nc1nc(N)nc(CN(CCCNCCCCCCCCCNCCCN(Cc2nc(N)nc(N)n2)Cc2nc(N)nc(N)n2)Cc2nc(N)nc(N)n2)n1 | 3.66 | 4.09 | 5.40 | 4.49 | < 4.06
Nc1nc(N)nc(NCCCNC2CCC(NCCCNc3nc(N)nc(N)n3)CC2)n1 (centres undefined) | 3.47 | 3.90 | < 3.82 | < 4.00 | < 3.82

The next compounds have a higher pIC50 [4] than those just listed; values first:

pIC50 [1] | pKi [2] | pIC50 [4] | pIC50 [5] | SMILES | pIC50 [3]
4.85 | 6.22 | 5.89 | 4.83 | CN(C)c1nc(NCCCNCCCCCCCCCCCCNCCCN)nc(N(C)C)n1 | 6.15
4.42 | 4.54 | 5.92 | 4.49 | CN(C)c1nc(NCCCNCCCCCCCCCNCCCNc2nc(N(C)C)nc(N(C)C)n2)nc(N(C)C)n1 | 4.80
3.90 | 6.39 | 5.96 | < 3.70 | CNc1nc(N)nc(NCCCNCCCCCCCCCCCCNCCCN)n1 | < 3.81
4.40 | 6.00 | 6.03 | 4.70 | CN(C)c1nc(N)nc(NCCCNCCCCCCCCCCCCNCCCN)n1 | 4.49
3.87 | 4.77 | 6.03 | 4.08 | CNc1nc(NC)nc(NCCCNCCCCCCCCCNCCCN)n1 | 4.64
5.17 | 5.60 | 6.09 | 5.77 | CN(C)c1nc(NCCCNCCCCCCCCCCCCNCCCNc2nc(N(C)C)nc(N(C)C)n2)nc(N(C)C)n1 | 6.10
4.24 | 4.60 | 6.24 | 4.70 | CNc1nc(NC)nc(NCCCNCCCCCCCCCCCCNCCCN)n1 | 4.51
3.73 | 5.17 | 6.24 | 4.68 | Nc1nc(N)nc(CN(CCCNCCCCCCCCCCCCNCCCN(Cc2nc(N)nc(N)n2)Cc2nc(N)nc(N)n2)Cc2nc(N)nc(N)n2)n1 | < 4.07
3.98 | 5.34 | 6.36 | 5.70 | CN(C)c1nc(N)nc(CN(CCCNCCCCCCCCCCCCNCCCN(Cc2nc(N)nc(N(C)C)n2)Cc2nc(N)nc(N(C)C)n2)Cc2nc(N)nc(N(C)C)n2)n1 | < 4.11
3.75 | 4.52 | 6.58 | 7.00 | CNc1nc(CN(CCCNCCCCCCCCCNCCCN(Cc2nc(NC)nc(NC)n2)Cc2nc(NC)nc(NC)n2)Cc2nc(NC)nc(NC)n2)nc(NC)n1 | 4.11
3.75 | 4.77 | 6.58 | 5.52 | CN(C)c1nc(N)nc(CN(CCCNCCCCCCCCCNCCCN(Cc2nc(N)nc(N(C)C)n2)Cc2nc(N)nc(N(C)C)n2)Cc2nc(N)nc(N(C)C)n2)n1 | 4.26
4.12 | 5.62 | 6.74 | 5.54 | CNc1nc(CN(CCCNCCCCCCCCCCCCNCCCN(Cc2nc(NC)nc(NC)n2)Cc2nc(NC)nc(NC)n2)Cc2nc(NC)nc(NC)n2)nc(NC)n1 | < 4.11

Reference: ChEMBL document CHEMBL1134629, “Synthesis and biological evaluation of s-triazine substituted polyamines as potential new anti-trypanosomal drugs” (J Med Chem, 2001)
